By inhibition is commonly meant the change of the read-out against control, counted positive when it falls. As a reminder, the IC50 is the concentration at which inhibition is half-maximal.

From ChEMBL document CHEMBL1155036, “Synthesis and biological activity of some new flavonyl-2,4-thiazolidinediones” (Bioorg Med Chem, 2008) come the findings set out here.

Assay [1] deals with INS1. The experiment in a line: Insulinotropic activity in rat INS1 cells assessed as glucose-mediated insulin release at 1 ug/ml by radioimmunoassay relative to glucose. In kind it is functional. An outline of the steps:
(§1)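 Rat INS-1 cells are grown 4–6 days to half confluence in RPMI with 10% FCS and penicillin/streptomycin. Cells are washed, then incubated 90 min at 37 °C in KRBH (10 mM HEPES, 0.5% BSA) at 5.6 mM glucose, with or without compound. Secreted insulin is measured by radioimmunoassay with a rat insulin standard and corrected for solvent (ethanol, DMSO). Results are normalized to 5.6 mM glucose = 100%. Mean ± SEM, N = 4–8; ANOVA with Newman–Keuls.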

Assay [2] has as its system INS1. The experiment in a line: Insulinotropic activity in rat INS1 cells assessed as glucose-mediated insulin release at 10 ug/ml by radioimmunoassay relative to glucose. Type of assay: functional. An outline of the steps: as §1
Assay [3] addresses Aldo-keto reductase family 1 member B1 (Rattus norvegicus) (UniProt P07943). The experiment in a line: Inhibition of rat kidney aldose reductase activity assessed as NADPH oxidation at 100 uM. An outline of the steps: (§2)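 Assay in 0.067 M phosphate buffer, pH 6.2, with NADPH (2 × 10^-5 M final) and DL-glyceraldehyde substrate (5 × 10^-5 M final). The 340 nm absorbance decrease is followed for 5 min at 37 °C. Drug is added from a 10^-4 M stock in 50% DMF/50% methanol. Percent inhibition is measured at this single drug concentration, and IC50 from a concentration series. Triplicates; mean ± SD of three experiments.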

Assay [4] addresses Aldo-keto reductase family 1 member B1 (Rattus norvegicus, UniProt P07943). Description: Inhibition of rat kidney aldose reductase activity assessed as NADPH oxidation. An outline of the steps: as §2

Consider `O=C(O)CN1C(=O)S/C(=C\c2cccc(-c3cc(=O)c4ccccc4o3)c2)C1=O`, for which the Activity in the assay with INS1 [1] turned out to be 98.1%; with INS1 [2], 84.09%. For the same molecule, the inhibition in assay [3] was determined as 86.6%. Moreover, the IC50 in assay [4] was 415 nM.

As for `COc1ccc(Cl)cc1C(=O)NCCc1ccc(S(=O)(=O)NC(=O)NC2CCCCC2)cc1` [GLYBURIDE], in the assay on INS1 [1], the Activity came to 179.6%.

For the molecule `O=C1NC(=O)/C(=C/c2cccc(-c3cc(=O)c4ccccc4o3)c2)S1`, the Activity in the assay with INS1 [1] worked out at 79.76%; in the assay with INS1 [2], 18.95%. The inhibition in assay [3] is 22.1%.

Take `O=C1NC(=O)/C(=C/c2ccc3oc(-c4ccccc4)cc(=O)c3c2)S1`: the figures for the Activity in the assay with INS1 [1] and with INS1 [2] were 82.55% and 158.9%, respectively. The inhibition in assay [3] turned out to be 64.9%. For the same molecule, the concentration for half-maximal inhibition (IC50) in assay [4] came to 683 nM.

`O=C(O)CN1C(=O)S/C(=C\c2ccc3oc(-c4ccccc4)cc(=O)c3c2)C1=O`: the Activity is reported as 101.3% in the assay on INS1 [1] and 80.92% in the assay with INS1 [2]. Also, in assay [3], the inhibition came out at 56.3%. Also, the IC50 in assay [4] was 852 nM.

Turning to `CCOC(=O)CN1C(=O)S/C(=C\c2ccc(-c3cc(=O)c4ccccc4o3)cc2)C1=O`, the Activity in the assay on INS1 [1] was determined as 106.2%; in the assay on INS1 [2], 128.6%. Also, the inhibition in assay [3] came out at 6.74%.

`CCOC(=O)CN1C(=O)S/C(=C\c2cccc(-c3cc(=O)c4ccccc4o3)c2)C1=O`: the values for the Activity with INS1 [1] and in the assay with INS1 [2] were 103.4% and 98.43%, respectively. Moreover, the inhibition in assay [3] was found to be 12.9%.

Consider `O=C1NC(=O)/C(=C/c2ccc(-c3cc(=O)c4ccccc4o3)cc2)S1`, for which the figures for the Activity in the assay with INS1 [1] and with INS1 [2] were 55.7% and 23.79%, respectively. In assay [3], the inhibition is 88.7%. Moreover, in assay [4], the IC50 stood at 432 nM.

With `CCOC(=O)CN1C(=O)S/C(=C\c2ccc3oc(-c4ccccc4)cc(=O)c3c2)C1=O`, the Activity in the assay with INS1 [1] is given as 93.28%; in the assay with INS1 [2] it was 98.52%. Besides, in assay [3], the inhibition was found to be 14.4%.

As for `O=C(O)CN1C(=O)S/C(=C\c2ccc(-c3cc(=O)c4ccccc4o3)cc2)C1=O`, the Activity in the assay with INS1 [1] is 102.4%; with INS1 [2], 91.88%. Moreover, in assay [3], the inhibition amounted to 44.6%.
